The nature of series [1]: Hepatic microsomal stability. To be noted: mouse, liver microsomes, pH 7.4, intrinsic clearance, 1 μM OXA, 0.2 mg protein per ml. The series is classed as in vitro ADME. The procedure, abridged:
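Test compound (1 μM) incubated with mouse hepatic microsomes at 1, 0.5 and 0.2 mg/mL in 100 mM potassium phosphate, pH 7.4. Samples filtered and analysed by LC-MS/MS. Log-transformed data gave half-life. CLint (μl/min/mg) = ln2 × incubation volume / (half-life × mg protein). Unbound CLint came from the y-intercept of microsomal concentration vs 1/CLint.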
(In general: Liver microsomes are a subcellular fraction often used to study metabolism.)

Another series can be described thus: Mouse pharmacokinetics. The series is classed as in vivo.
A short description of a further series: Formulation solubility. The series is classed as physicochemical. The procedure, abridged:
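The aim was an oral dosing vehicle. Co-solvent solutions (polyethylene glycol or ethanol) were checked for precipitation by diluting 1:10 into saline. A 10 mg/ml solution was prepared in 100 mM acetate buffer, pH 4.5.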

Series [2] is described as follows: Clinical human OXA pharmacokinetics. Format: in vivo. The note with it: 40 mg/kg dose, assuming dose proportionality.
Series [3] is described as follows: Estimation of mouse hepatic inlet.
The conditions of series [4]: ref Daneshmend and Homeida, 1987, cited from earlier work.
Series [5] in a line: Tissue distribution in wild-type C57Bl/6J mice. Format: in vivo, mouse. To be noted: 4-h time point, 100 mg/kg oral dose.
The test system of the next series is P-gp efflux transporter. The experiment in a line: Tissue distribution in P-gp knockout mice. The series is classed as in vivo, mouse. The note with it: wild-type vs P-gp knockout mice, 4 h after 100 mg/kg oral dose.
Series [6] in a line: Blood to plasma ratio, Rb. The series is classed as in vitro ADME. To be noted: female, C57Bl/6J, mouse, fresh heparinized whole blood and fresh plasma. The procedure, abridged: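 Heparinized whole blood from female C57Bl/6J mice and matching fresh plasma were each spiked from a 10 mM DMSO stock to a final 5 μM and held 30 min at 37 °C. Samples were spun at 8000×g for 3 min, extracted into ACN/MeOH with diclofenac internal standard, and measured by LC-MS/MS. Rb = concentration in directly spiked plasma / concentration in plasma from spiked blood.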

The test system of the next series is Schistosoma mansoni. The experiment in a line: S. mansoni killing in vitro. Format: cell-based. The procedure, abridged: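 Hamster-derived adult male worms, 10 per well, in DMEM with 10% heat-inactivated FBS and antibiotic/antimycotic. Dosed within 2–4 h of harvest from 100X DMSO spikes: 0–143 μM, triplicate, 45 min at 37 °C, 5% CO2. Second set used 143 μM or DMSO for 15, 30 or 45 min. Worms washed thrice and cultured 14 days, medium changed every other day. Daily survival scored by motility, shedding, opacity and tegument blebbing; Kaplan-Meier curves.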

A short description of series [7]: Estimation of human hepatic inlet. Format: in vivo.
The subject of a further series is schistosomiasis. The note with it: sub-Saharan Africa; ref Doenhoff et al., 2009; cited from earlier work.
The next series has as its system S. mansoni. To be noted: meta-analysis, S. mansoni infections; ref Zwang and Olliaro, 2014; cited from earlier work.
The subject of the next series is S. haematobium. To be noted: meta-analysis, S. haematobium infections; ref Zwang and Olliaro, 2014; cited from earlier work.
The mark [8] stands for this setting: female, C57Bl/6J, mouse, plasma, iv, 3 mg/kg.
Where [9] appears, read: female, C57Bl/6J, mouse, plasma, po, 100 mg/kg, pH 4.5.
Where [10] appears, read: 100 mg/kg PO acetate buffer, WinNonlin one-compartment model.
The mark [11] stands for this setting: 100 mg/kg PO acetate buffer, method of residuals.
The mark [12] stands for this setting: patients n = 9, single oral dose 1000 mg.

Several values for one entry are separate records, joined by “and”; a condition that tells them apart may be missing. Equal entries are not always repeated. Where two headings read alike, the source gives them in different places.

We go through two molecules from PMC9929523 (International Journal for Parasitology: Drugs and Drug …, 2023).

One may read the microsomal CLint as the rate of metabolic loss divided by the concentration. The term AUC(0-inf) denotes the area under the concentration-time curve extrapolated to infinity. High values mean high exposure, low ones low exposure. Broadly, the Cmax is the maximum level reached in the sampled fluid or tissue. The term Tmax denotes the time at which the peak concentration occurs. Broadly, the clearance is a measure of how efficiently the substance is removed, as volume per time. Low values mean a low capacity for elimination, high ones a high capacity for elimination. The half-life is the time needed for the level to fall by half in the phase considered. Low values mean rapid decline, high ones slow decline. As usually defined, the CL/F is the apparent clearance, not corrected for the fraction that reaches the circulation. Broadly, the bioavailability is dose-corrected exposure relative to a reference, in per cent. Read a high bioavailability as good availability. Regarding `CC(C)NCC1CCc2cc(CO)c([N+](=O)[O-])cc2N1` (stereo not drawn) [OXA, oxamniquine], the microsomal CLint at 1 μM in [1] stood at 196 µL/min/mg. Besides, the Cl clearance in the series “Mouse pharmacokinetics” (100 mg/kg PO, 100 mM acetate buffer pH 4.5) came to 159 ± 3 mL/min/kg. Further, in the series “Mouse pharmacokinetics” (setting [8]), the AUC(0-inf) was 1.1 µM·h, the highest concentration (Cmax) was 2.2 ± 0.1 µM, the time of peak concentration (Tmax) was 5 min and the clearance was 157 ± 3 mL/min/kg. This molecule also returned a half-life in the series “Mouse pharmacokinetics” (setting [8]) of 51 ± 6 min. In the series “Mouse pharmacokinetics” (setting [9]), the AUC(0-inf) turned out to be 26.1 ± 1.7 µM·h, the apparent clearance (CL/F) was determined as 230 ± 14 mL/min/kg, the Cmax was 11.8 ± 1.6 µM and the time of peak concentration (Tmax) was 50 min. In the series “Mouse pharmacokinetics” (setting [9]), the bioavailability came out at 69.5 ± 5.3% and the half-life is 58 ± 6 min. The “solubility dependence on pH” value in the series “Formulation solubility” is on record as “increases at low pH”. The molecule further came in with a stable solution concentration in “Formulation solubility” (100 mM acetate buffer, pH 4.5) of 10 mg/mL. Further, the “expected maximal plasma levels” value in [2] is 9 to 14 µM. Besides, in series [3] (setting [10]), the “Inlet Concentration (portal)” value was 118 µM and 118 ± 10 µM; the “ka absorption rate constant” value was 0.043 min⁻¹. Moreover, in series [3] (setting [11]), the “Inlet Concentration (portal)” value is 132 µM and 132 ± 11 µM; the “ka absorption rate constant” value was 0.049 min⁻¹. Besides, the k el in series [3] (C57Bl/6J, mouse, in vivo, po, 100 mg/kg, ke elimination rate constant, 100 mg/kg PO acetate buffer, method of residuals) was 0.0002 s⁻¹. In addition, in series [3] (mouse, true value could range between 0.7 and 1), the “fraction orally absorbed (Fa x Fg)” value was 0.7. Besides, the peak plasma concentrations in series [4] (human, approximately 20 mg/kg oral dose) is 4 to 7 µM. In series [4] (setting [12]), the “AUC(0-∞)” value is 20.2 ± 4.9 µM·h, the Cmax is 4.5 ± 0.9 µM, the T1/2 was 151 ± 23 min and the Tmax is recorded as 103 ± 12 min. Further, the “bile concentration relative to liver tissue” value in [5] is given as 15 fold. In the series with P-gp efflux transporter, the “impact of efflux transporter P-gp on tissue distribution” value is recorded as “no indication that the efflux transporter P-gp impacts tissue distribution”. The blood plasma ratio at 30 min, 5 μM in series [6] worked out at 1.6. Also, the “worm killing at lower concentrations” value with Schistosoma mansoni (35.75 μM and 14.3 μM, 45 min exposure, 14 days) was “minimal worm killing”. Moreover, the worm survival entry with Schistosoma mansoni (71.5 μM, 45 min exposure, 14 days) is “significantly reduced”. The worm survival result in the series on Schistosoma mansoni (143 μM, 45 min exposure, 14 days) is recorded as “significantly reduced”. In addition, in the series on Schistosoma mansoni (143 μM, 45 min exposure, adult male worms, 14 days), the worm killing turned out to be 90%. Besides, the “efficacy of worm killing with shorter exposure times” value in the series on Schistosoma mansoni (143 μM, exposure 15 and 30 min) is reported as “maintained”. For the same molecule, the “rate of absorption in the human intestine” value in series [7] is on record as “approximately 2.5 % per minute”.

Consider `O=C(C1CCCCC1)N1CC(=O)N2CCc3ccccc3C2C1` (stereo not drawn) [praziquantel], for which the cure rates in the series with schistosomiasis is given as 60–90%. Further, the cure rate is reported as 76.7% in the series on S. mansoni and 77.1% in the series on S. haematobium.
